Screening data: PubChem, Sanford-Burnham Center for Chemical Genomics
APJ ag: agonists of human apelin receptor APJ, primary screen, CHO-K1 cells, PathHunter beta-arrestin, luminescence; P35414; 0% DMSO wells, 100% apelin; activation, % at 20 µM; 330,000 compounds, 0.11% hits;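 active = activation more than six SD over the plate average, tested at 20 µM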;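 also: 0% = DMSO alone and 100% = apelin-13 at 10 nM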
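assay system = CHO-K1 APJ beta-arrestin complementation cell line | input = cell density 1000 per well | dosing = compound 20 µM once, DMSO 1% | timing = compound 90 min 25 °C, reagent 1 h | measured by = luminescence from split beta-galactosidase complementation, Galacton Star/Emerald II substrate | read-out basis = APJ agonist activity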
APJ antagonist: antagonists of human apelin receptor APJ, primary screen, CHO-K1 cells, beta-arrestin complementation, luminescence; inhibition, % at 20 µM; 330,000 compounds, 0.32% hits; AID 2521, 2010;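 active = inhibition above about 40% at 20 µM, limit read from the data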;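 also: cells challenged with 10 nM apelin-13 agonist together with compound; plate controls were apelin-13 plus DMSO wells for no effect and DMSO wells lacking apelin-13 for full effect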
CXCR6 inh: CXCR6 receptor inhibitors, primary screen, cell-based, beta-arrestin, luminescence, CHO-K1 PathHunter, 1536-well; inhibition, % at 20 µM; 360,000 compounds, 0.36% hits; AID 602244, 2012; in the data active = inhibition above about 34%, passing the limit was not always enough;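 also: antagonist mode with CXCL16 agonist at 10 nM final; 0% = 10 nM CXCL16 with DMSO and 100% = unstimulated wells without agonist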
CCR6 antag: CCR6 receptor antagonists, primary screen, cell-based, CHO-K1, luminescence, beta-arrestin, uHTS. C-C chemokine receptor type 6 (Homo sapiens), P51684. CHO-K1 CCR6 PathHunter beta-arrestin, CCL20-stimulated. inhibition, % at 20 µM. 340,000 compounds, 0.49% hits. AID 493098, 2011;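 active = compounds whose inhibition of the agonist-driven luminescence signal at 20 µM reaches about 50%, limit read from the data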;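 also: cells stimulated with CCL20 at 14 nM final; plate controls were DMSO with CCL20 for no effect and DMSO without agonist for full effect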
Target sequence (P51684 whole entry, looked up): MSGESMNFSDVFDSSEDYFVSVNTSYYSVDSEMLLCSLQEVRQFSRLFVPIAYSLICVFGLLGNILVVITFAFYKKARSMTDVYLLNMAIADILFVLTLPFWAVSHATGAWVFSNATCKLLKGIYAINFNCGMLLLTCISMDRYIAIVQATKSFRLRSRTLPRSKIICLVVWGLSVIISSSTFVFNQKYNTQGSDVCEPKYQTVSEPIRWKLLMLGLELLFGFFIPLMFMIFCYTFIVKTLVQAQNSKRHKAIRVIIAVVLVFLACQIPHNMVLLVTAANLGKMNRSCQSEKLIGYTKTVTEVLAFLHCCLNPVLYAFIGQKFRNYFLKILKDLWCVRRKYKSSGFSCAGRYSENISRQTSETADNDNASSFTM
EBI2 block: EBI2 receptor antagonists, beta-arrestin recruitment, primary screen, cell-based, luminescence, 7a,25-OHC stimulation, uHTS; 7a,25-OHC stimulated; inhibition, % at 5 µM; 360,000 compounds, 0.81% hits; AID 651636, 2012; in the data active = inhibition above about 38%;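 also: enzyme fragment complementation signal reports receptor beta-arrestin coupling in cells; 0% = agonist plus DMSO wells and 100% = wells without agonist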
An asterisk follows results filed as active; x = not tested or not shown. A selection: hits, their analogues and other compounds. The true share with any hit is near 1.5%.

SMILES	APJ ag	APJ antagonist	CXCR6 inh	CCR6 antag	EBI2 block
COc1ccc(CCN2C(=O)C=CC2=O)cc1OC	x	x	93*	109*	8
Cc1ccc(N=Nc2ccc(O)c3ncccc23)cc1	x	x	4	8	8
CCSC1(SCC)N=C(N)C2(C#N)C(c3ccc(F)cc3)C12C#N (centres undefined)	-4	17	67*	37	-15
CN(Cc1ccccc1)C(=O)c1cccc(NC(=O)Cc2ccc(NC(=O)C3CCCN(C(=O)C4CCCCC4)C3)cc2)c1 (centres undefined)	x	x	-5	4	4
CCN(CC)c1ccc(/C=C2/SC(=O)N(C(C)C)C2=O)o1	x	x	24	46	42*
O=C(NCCc1ccccc1C(F)(F)F)C1CCC(=O)N(C2CC2)C1 (centres undefined)	-1	11	6	-5	-6
CCOC(=O)C1=NNC(C(=O)c2ccc(Cl)cc2)C1c1ccc(OC)cc1 (centres undefined)	-13	65*	18	48	12
C#CCN(C[C@@H]1[C@@H](OC(=O)NCc2ccccc2F)[C@@H](OC(=O)NCc2ccccc2F)Cn2c(=O)ccc(=O)n21)S(=O)(=O)c1ccc(C)cc1	x	x	-1	x	55*
CSc1ncccc1C(=O)OCC(=O)c1cc2ccccc2o1	-12	22	34	50*	4
c1ccc2nc(NN=C3CCCCC3)ccc2c1	x	x	35*	78*	11
COc1ccccc1N1CCN(C(=O)/C=C/c2cccc([N+](=O)[O-])c2)CC1	-1	-3	-2	7	19
O=C1Nc2ccc(Br)cc2/C1=C/C(=O)c1ccccc1	x	x	19	x	79*
CCN(CC)c1c([N+](=O)[O-])c(=O)n(C)c2ccccc12	-1	8	-6	16	0
COc1ccc(NC(=O)CN2CCN(S(=O)(=O)c3ccc(Cl)cc3)CC2)cc1Cl	2	-15	-8	10	38*
Cc1c(NC(=O)/C(C#N)=C/c2c(Oc3ccccc3)nc3ccccn3c2=O)c(=O)n(-c2ccccc2)n1C	-1	7	0	2	28
NS(=O)(=O)c1ccc(N/N=C/c2cn(-c3ccccc3)nc2-c2cccs2)c([N+](=O)[O-])c1	1	4	25	27	21
CC(CC(=O)Nc1ccc(S(=O)(=O)Nc2ncccn2)cc1)c1ccccc1 (centres undefined)	1	4	-2	5	-1
Cc1ccc(-n2c(=O)c3ccc(C(=O)NCc4ccco4)cc3n(Cc3ccccc3C#N)c2=O)cc1	-13	86*	35	35	14
CCCCN1C(=O)N(CCc2ccc(F)cc2)S(=O)(=O)c2cc(C(F)(F)F)ccc21	x	x	-2	23	6
C/C(=N\O)C(C)(C)Nc1ccccc1F	-1	15	-4	2	-3
COc1ccc(N2CCN(C(=O)c3oc4ccccc4c3C)CC2)cc1	-1	2	0	1	21
CC(=O)c1c(N)[nH]c(-c2ccccc2)nc1=S	-9	24	16	57*	0
O=C1C(Nc2ccc(O)cc2)=C/C(=N/S(=O)(=O)c2cccs2)c2ccccc21	x	x	34	59*	20
COc1cc(N=C2C(=O)N3c4c(cccc42)C(C)=CC3(C)C)cc(OC)c1	-6	13	14	61*	-13
CCc1ccc(NC(=O)c2ccc3c(c2)C(=O)N(Cc2ccco2)C3=O)cc1	-3	7	7	4	84*
SMILES	APJ ag	APJ antagonist	CXCR6 inh	CCR6 antag	EBI2 block
O=C(CCCOc1ccccc1)N1CCN(S(=O)(=O)c2cccc(F)c2)CC1	-7	15	-2	13	37
CN(C)C1=NCCN1CCc1ccc(F)cc1	-3	3	0	-1	2
CCCCCCNC(=O)c1cn(CC)c2cc(N3CCN(C)CC3)c(F)cc2c1=O	-2	-21	2	1	45*
COc1ccc(CNC(=O)COC(=O)c2ccc(Br)o2)cc1	-2	-5	7	10	-6
CCCOC1CCCN(C(=O)c2ccc3oc(C(C)C)nc3c2)C1 (centres undefined)	-2	-10	8	5	-6
COC1=C(OC)C(=O)C(Sc2ccc3ccccc3c2)=CC1=O	x	x	72*	x	-1
N#CC(C#N)=NNc1ccc([N+](=O)[O-])cc1	-9	26	43*	57*	13
O=C1C=C(c2cccc3c2sc2ccccc23)C[C@@H](c2ccc(F)cc2)C1	-4	-3	-5	9	67*
C/C=C(\C)C(=O)OC1[C@H](OC(C)=O)C2(CO)C(CC1(C)C)C1=CCC3C4(C)CCC(O[C@@H]5O[C@H](C(=O)O)[C@@H](O[C@@H]6O[C@H](CO)[C@@H](O)[C@H](O)[C@H]6O)[C@H](O)[C@H]5O[C@H]5O[C@H](CO)[C@@H](O)[C@H](O)[C@H]5O)[C@](C)(CO)C4CCC3(C)[C@]1(C)C[C@H]2O (some centres undefined)	x	x	82*	95*	-14
CCC1(CC)Cc2ccccc2-c2nc(NN)[nH]c(=O)c21	-7	14	29	50*	3
O=S(=O)(N1CCCCC1)N1CCN(CC(O)COc2ccc3cc(Br)ccc3c2)CC1 (centres undefined)	4	-19	-13	0	90*
CCC(=O)N1CCN(c2cc(C)ccc2C)CC1	-8	17	2	-8	4
C=CCOCC(O)Cn1c(N2CCCC2)nc2c1c(=O)[nH]c(=O)n2C (centres undefined)	1	10	-2	16	-1
C=CCOc1cccc(C(=O)N2CCCC(CCC(=O)NCc3ccccc3F)C2)c1 (centres undefined)	3	16	-1	-1	4
COc1ccc(CC2=CC(=O)c3ccccc3C2=O)cc1	5	20	41*	38	23
NCCNc1ccc([N+](=O)[O-])c(Sc2nc3ccccc3[nH]2)c1	0	-10	-2	31	10
C(=C\c1ccccc1)/CN1CCN(C(c2cc3ccccc3o2)c2nnnn2-c2ccc3c(c2)OCCO3)CC1 (centres undefined)	x	x	11	x	38
Cc1cccc(NC2=C/C(=N/S(=O)(=O)c3cccs3)c3ccccc3C2=O)c1	x	x	27	53*	17
CN(C)c1ccc(N=Nc2nccs2)cc1	x	x	51*	x	16
O=C(/C=C/c1ccc(Cl)c(Cl)c1)N1CCc2ccccc21	-4	4	4	13	21
CCOC(=O)[C@H]1[C@H]2COc3ccc(OC)cc3[C@@H]2N2C(=O)CN(Cc3ccccc3)C(=O)[C@@]12C	-2	2	4	13	0
O=C(c1cccc(C(=O)N2CCN(c3ccccc3F)CC2)c1)N1CCN(c2ccccc2F)CC1	4	-14	6	-3	-3
COC(=O)C1CCN(CC(=O)Nc2ccc(C(=O)Nc3ccccc3OC)cc2)CC1	-4	-8	-11	9	-5
C=CCn1nc([N+](=O)[O-])nc1Sc1cccc2cccnc12	-3	27	47*	64*	36
Cc1cc(Cl)cc(C)c1OCCOCCNCc1ccccc1	-1	-20	-6	9	11
